Assay results taken from the EternaBench riboswitch data.

Tested on: MS2 coat protein
Assay: apparent Kd, MS2 coat protein; higher = weaker binding; RNA-MaP array; FMN 200 µM where present
How it was run: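 The titrant was SNAP-549-labelled MS2 coat protein, run from 0.7 or 1.5 nM in doubling steps to 3 µM. It was applied to designs transcribed by stalled E. coli RNA polymerase on Illumina sequencing-chip clusters, without ligand first and then with constant ligand, in 100 mM Tris-HCl pH 7.5, 80 mM KCl, 4 mM MgCl2, BSA, DTT, yeast tRNA and Tween-20. The apparent Kd is the median of filtered per-cluster binding-curve fits, with green signal normalised to red-channel RNA signal and control-cluster median Fmax.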

[1] = designed as: ON switch for flavin mononucleotide, no ligand
[2] = ligand present: flavin mononucleotide, designed as: ON switch for flavin mononucleotide
[3] = designed as: OFF switch for flavin mononucleotide, no ligand
[4] = ligand present: flavin mononucleotide, designed as: OFF switch for flavin mononucleotide

Row | Sequence | apparent Kd [1] [nM] | apparent Kd [2] [nM] | apparent Kd [3] [nM] | apparent Kd [4] [nM]
1 | AGACCGCUACGCCGGUUUCACGCACAGGAUAUGCGGUUACAUGAGGAUCACCCAUGUGGCCAUGUGCAGAAGGGUGGUUCGUUA | 36.1 | 11.5 |  | 
2 | GUGUCUAACUAGAAGGCCGAUAGCAAAGCUAUCGGAGGAUAUGGGUUCCGGAAACGGACAUGAGGAUCACCCAUGUGGCACAAA | 103 | 13.8 |  | 
3 | GUGCGGUAGGAGAAGGACGGCGGGUUCUUUUCAUACAUGAGGAUCACCCAUGUAGGAUAUCCUACCUCACGCGGCCUACUACAG |  |  | 8.61 | 13.5
4 | AGAAAACAUGAGGAUCACCCAUGUCAGGAUAUCCUGCGGCGAUACAAGCCACGUUGUCGGAGAAGGGACAGGGA |  |  | 58 | 89.7
5 | CUCUUGUAAGGAUAUGCUGCUCGUCACGAAAGUGAUGAGUAGCAGAAGGUACAUGAGGAUCACCCAUGUAAAUA |  |  | 111 | 34.9
6 | AAUAAACUCACAGGAUAUAGCAGAGGUCGCGCGAACUUACAGGCGACUAUGCUAGAAGGGUGACCACAUGAGGAUCACCCAUGU | 944 | 162 |  | 
7 | UCGCUGCGAGGAUAUACGUGCGCGCGCUUUCGUUUGCGCGUACAUGAGGAUCACCCAUGUAGAAGGCGCGCUGC |  |  | 16.2 | 15.8
8 | AGCAUGUAAGGAUAUGCAAGUGGCACGGAUAGUACCAGAAAGCAGAAGGUACAUGAGGAUCACCCAUGUGCUCC |  |  | 26.8 | 94.9
9 | AUGGUUGUCGAGGAUAUGCACCGGCUCGCUGACGCAGAAGGCGACACAUGAGGAUCACCCAUGUCGGUUCGCGU |  |  | 22.4 | 51.4
10 | ACUAGAUGAGGAUAUGCAUAUUUUCGUGUUCUUCUAGGUUAACAUGAGGAUCACCCAUGUAGAAGGCGUCUAUC |  |  | 22.2 | 39.7
11 | GGGUGACAUGAGGAUCACCCAUGUCAGGAUAUGGGUUUGGGCCCGAAAGGGCCCGGGCCCAGAAGGGACUGCCC |  |  | 50.9 | 96.4
12 | GCGUACAUAUCAGGAUAUCAUAUUAUUGUUUUACUCAGUGUAUACAUGAGGAUCACCCAUGUUCUUGAGAAGGGAUUACUACGC |  |  | 15.2 | 14.7
13 | GCUGGCAUGCAAGGAUAUCCUUCCGAGUAGGAAGGAGAAGGUGCUUGUGGGACAUGAGGAUCACCCAUGUAUGUUGGCCACGAC | 134 | 79.2 |  | 
14 | AAUUGACACGUAGGAUAUCGCUCUUAUUUAACACGAGAAGGACGUACAUGAGGAUCACCCAUGUUAAAUGGUGUAGAUUAGUUG |  |  | 153 | 481
15 | AGCGUGUUAGGAUAUACACGACGCUGGGUAGCUAGCGGAGGGUAGAAGGGACAUGAGGAUCACCCAUGUUCGGG |  |  | 74.1 | 105
16 | CUCCAGCAAGGAUAUACAUGAGGAUCACCCAUGUAAAGACAAGAGUUGGGAGACGCAUGUAGAAGGUGCACAUC |  |  | 38.2 | 69
17 | AAUUCACAUGAGGAUCACCCAUGUCAGGAUAUGGUUUCACGUUUUUCUUUUCUUGAGGCCAGAAGGGACAGCUA |  |  | 67.6 | 79.1
18 | GGCCGGGCAGGAUAUACAUGAGGAUCACCCAUGUAUAUCCUUCAGCAUGGAUCCUCAUGUAGAAGGGCCCGGCC |  |  | 13.2 | 11.9
19 | UAGAAGUCAGGAUAUCCUGCUCGUCACUUGCGUGAUGAGUAGGAGAAGGGACAUGAGGAUCACCCAUGUAAAGC |  |  | 61.1 | 49.5
20 | GCCAUCGUAUGAGGAUAUGGCACCGAAACGGUGCCAGAAGGCAUGUCAAUAGACAUGAGGAUCACCCAUGUAUUAUCGAUGGCA | 367 | 37.1 |  | 
21 | AUUAUGACCGAGUUAUACCUCUAAACAUGAGGAUCACCCAUGUAGGAUAUCAGCACGAUAAGUGCUGAGAAGGACAUCUCGGUC |  |  | 17.2 | 27
22 | UCACGUCACCAAGGAUAUACCCGAAGAUCCAUGGUAGAAGGUGGUGACAUGAGGAUCACCCAUGUCCGCGCGGACAAGUGUGUU |  |  | 118 | 26.7
23 | CAGUACUGAGGAUAUACAUGAGGAUCACCCAUGUGCCUAAGCUAGGAUACUAGCAUUAGUAGAAGGCAGUACUG |  |  | 12.8 | 24.8
